Screens (PubChem)
Most compounds without a hit are left out; they make up all but 4.5% or so of the library.
OX1R antag-1: antagonists of human orexin 1 receptor. O43613. CHO/OX1R cells, Fluo-8 calcium fluorescence, orexin A. inhibition, % at 5 µM. actives 0.43% (n = 330,000). AID 434989;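 active = inhibition above its plate's threshold, mean inhibition of all tested compounds on the plate plus 3 SD, cut at about 37% in these data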;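 note: 0% = orexin A challenge wells and 100% = SB-334867-A antagonist wells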
TAAR1 ag: human TAAR1 agonism; Q96RJ0; CHO RD-HGA16 TAAR1, Fluo-8 calcium fluorescence; vehicle wells 0%, saturating PEA agonist 100%; activation, % at 3 µM; actives 0.99% (n = 360,000); AID 624467;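 active = activation above the mean activation of all test compounds in the run plus 3 SD, cut at about 38% in these data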
Target sequence (Q96RJ0 whole entry, looked up): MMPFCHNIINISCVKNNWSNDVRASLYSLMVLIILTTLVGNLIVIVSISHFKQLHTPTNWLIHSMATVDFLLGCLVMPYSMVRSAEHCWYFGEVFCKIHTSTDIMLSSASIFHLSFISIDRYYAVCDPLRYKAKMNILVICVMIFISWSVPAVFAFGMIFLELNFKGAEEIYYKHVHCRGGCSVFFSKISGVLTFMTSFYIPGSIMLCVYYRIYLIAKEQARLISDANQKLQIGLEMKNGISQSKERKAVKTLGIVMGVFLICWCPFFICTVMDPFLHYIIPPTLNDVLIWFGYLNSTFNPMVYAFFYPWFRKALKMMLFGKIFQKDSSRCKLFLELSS
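Test system: RD-HGA16 (CHO) cells co-expressing Gα16 and hTAAR1 / Benchmarks: DMSO vehicle as 0%, PEA at EC100 as 100% / Repeats: no replicates (n 1) / Measure: % activation from peak over basal fluorescence ratio, DMSO-to-PEA scaled / Timing: 17-24 h plating, Fluo-8 75 min 37 °C, 30 min RT / Technique: kinetic Fluo-8 calcium fluorescence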
OX1R antag-2: OX1R (human) antagonism; O43613; OX1R-expressing cells, FRET antagonist read-out; inhibition, % at 6.6 µM; actives 1.8% (n = 330,000); AID 485270; in the data active = inhibition mostly above about 38%, no sharp cut-off; inactive = mostly below about 40%;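 note: 0% = agonist challenge alone and 100% = reference antagonist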
GPR7 antagonist: antagonists of human GPR7 (neuropeptides B/W receptor 1). P48145. GPR7-expressing cells, fluorescence antagonist assay. inhibition, % at 4.4 µM. actives 1.1% (n = 290,000); in the data active = inhibition above about 16%, passing the limit was not always enough;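 note: cells stimulated with the agonist NPW; 0% = agonist with vehicle and 100% = vehicle without agonist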
TAAR1 antag: human TAAR1 antagonism; actives 1.5% (n = 360,000); CHO RD-HGA16 TAAR1, Fluo-8 calcium fluorescence, antagonist; inhibition, % at 3 µM; AID 624466;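 active = inhibition above a per-plate cutoff, the mean inhibition of test compounds on that plate plus 3 SD, cut at about 49% in these data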;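 note: 0% = DMSO plus EC80 beta-PEA response and 100% = DMSO alone without agonist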
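Assay system: RD-HGA16 CHO cells with stable hTAAR1 and Gα16 / Reagent: EC80 β-phenethylamine stimulus / Doses: 3 µM, single point / Timing: dye loading 75 min at 37 °C, then 30 min room temperature / Measured by: Fluo-8 intracellular calcium dye fluorescence, real-time kinetic reads / Controls: vehicle wells and EC80 agonist wells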
CHO parental Ca: counter-screen: ATP calcium response change in parental CHO cells | parental CHO-K1, ATP-induced calcium, Fluo-8 fluorescence | inhibition, % at 5.6 µM | actives 0.63% (n = 330,000) | AID 463079;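 active = inhibition above that plate's mean sample inhibition plus 3 SD, cut at about 26% in these data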;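 note: 0% = ATP-challenged DMSO wells and 100% = DMSO wells without ATP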
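test system = CHO parental line | reagent = ATP stimulus | measured by = intracellular calcium via Fluo-8 no-wash fluorescent dye | control set = ATP and no-ATP DMSO wells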
The depositor's hits bear a star; · = no result given.

SMILES	OX1R antag-1	TAAR1 ag	OX1R antag-2	GPR7 antagonist	TAAR1 antag	CHO parental Ca
C/C(=N/NC(=O)CCC(=O)Nc1cccc(Cl)c1)c1ccc(C)cc1	-9	0	13	6	1	-5
Cc1ccc(S(=O)(=O)NCC(=O)NCC(=O)NCCc2ccc(Cl)cc2)cc1C	·	-1	·	·	-9	·
CCCN(CCC)CCNC(=O)C1CCN(S(=O)(=O)c2cccc3nsnc23)CC1	-6	0	43*	-10	-6	-5
O=C(Nc1cccc2cccnc12)c1ccc2c(c1)OCCO2	11	3	67*	-6	7	-10
Cc1cccn2c(=O)c3cc(C(=O)NCc4ccco4)c(=N)n(C4CCCCC4)c3nc12	-16	·	35	6	·	-25
COc1ccc(Nc2ncc(C(=O)O)c3ccccc23)cc1	-1	0	8	-2	4	-9
O=C(NCCNC(=O)c1cc(OCC(F)(F)F)ccc1OCC(F)(F)F)Nc1cccc(C(F)(F)F)c1	-17	23	1	21*	2	7
COc1ccccc1CNC(=O)COc1cc2c(c3oc(=O)cc(C)c13)CCC(C)(C)O2	-22	4	27	18	53*	-8
COc1cccc(-c2nc(CS(=O)(=O)CC(=O)Nc3cccc(C(C)=O)c3)c(C)o2)c1	0	4	48*	-7	8	-32
COC(=O)[C@]12CCCCC=C1N(Cc1cccc3ccccc13)C(=O)[C@H](CC(=O)NCc1ccccc1)C2	·	2	·	·	42	·
CCOc1ccc(NC(=O)Nc2cc(-c3ccccc3)sc2C(=O)OC)cc1	-32	0	24	8	2	-25
CCN(CC)C(=O)c1cccc(NC(=O)c2cc(-c3ccccn3)nc3ccccc23)c1	-7	17	8	·	49*	-15
O=C(CN1CCN(c2ccc(O)cc2)CC1)Nc1ccccc1C(=O)NCCc1ccccc1	-1	12	11	·	63*	-4
c1ccc(CNc2nc(NCCc3ccncc3)c3sccc3n2)cc1	·	125*	·	·	106*	·
COc1ccccc1NC(=O)COC(=O)c1c[nH]c2ccccc12	27	8	23	·	49*	-12
CCOC(=O)c1sc(NC(=O)CSc2n[nH]c(-c3ccccc3)n2)c(C#N)c1C	46*	18	39	1	25	40*
CN1C(=O)/C(=C/c2ccccc2OCc2ccc(C(=O)O)cc2)NC1=S	-12	1	65	-10	-3	-12
O=C(C1CCN(c2ncnc3c2nc2n3CCCCC2)CC1)N1CCN(c2ccccc2F)CC1	-18	4	13	-12	-4	-25
CC(=O)Nc1ccc(Nc2ncnc3c2cnn3-c2ccccc2)cc1	1	38*	12	0	27	-10
c1ccc2c(c1)CCN(c1ncnc3c1[nH]c1ccccc13)C2	80*	16	80*	·	58*	66*
COc1ccc(CCNC(=O)c2ccc(Cl)cc2Cl)cc1OC	-23	2	24	-10	8	-17
COc1cc(/C=N/Nc2nc(C)cc(C)n2)ccc1O	·	0	·	·	-1	·
O=C(OCC(=O)N1CCC(Cc2ccccc2)CC1)c1cncc(Br)c1	-26	7	3	·	12	-13
Cc1ccccc1C(=O)OCC(=O)Nc1cccc(S(=O)(=O)N2CCCCC2)c1	·	3	·	·	7	·
CC(C)(C)OC(=O)C[C@H]1C/C=C\C[C@@H](CC(=O)N[C@H](CO)Cc2ccccc2)C(=O)N2CCC[C@H]2COC1=O	-3	14	8	·	29	-6
SMILES	OX1R antag-1	TAAR1 ag	OX1R antag-2	GPR7 antagonist	TAAR1 antag	CHO parental Ca
COc1ccc(C(N)c2csc(Nc3nncc4ccccc34)n2)cc1 (centres undefined)	·	42*	·	·	46	·
CCCCN(CC)C(=O)CSc1nc2n[nH]c(C)c2c(=N)n1-c1cccc(C)c1	-26	7	34	-12	-3	-25
CC(=O)C(C)n1c(CN(C)Cc2ccccc2)nc2c1c(=O)n(C)c(=O)n2C (centres undefined)	8	4	13	-1	-4	-7
O=[N+]([O-])c1cc(S(=O)(=O)C(F)(F)F)ccc1Sc1nc2ccccc2[nH]1	-4	13	59	-19	21	-14
C[n+]1ccccc1/C=C/c1ccc([N+](=O)[O-])cc1	-6	-1	36*	-12	5	1
COc1ccc(Cl)cc1NC(=O)Cn1c(NCCO)nc2ccccc21	-1	1	9	1	-7	-9
